The source of these data is ChEMBL document CHEMBL1139334, “Discovery of novel analgesic and anti-inflammatory 3-arylamine-imidazo[1,2-a]pyridine symbiotic prototypes” (Bioorg Med Chem, 2009).

Assay [1] has as its system Rattus norvegicus. Put plainly: Antiinflammatory activity in Wistar rat assessed as inhibition of carrageenan-induced paw edema at 100 umol/kg, po measured 3 hrs post carrageenan challenge. Format: functional. The gist of the method:
(§1)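 Fasted Wistar rats of both sexes (150–200 g) were dosed orally with a suspension in 5% arabic gum in saline; controls received vehicle. After 1 h, 1% carrageenan (0.1 ml, […]) was injected subplantarly into the right hind paw and sterile saline into the left. Paw volumes were read by glass plethysmometer 3 h later. Edema is the carrageenan-minus-saline paw volume; results are % inhibition versus vehicle.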

For assay [2], the system named is Mus musculus. Briefly: Analgesic activity in Swiss mouse assessed as inhibition of acetic acid-induced abdominal constriction at 100 umol/kg, po administered 1 hr before acetic acid challenge. Format: functional. The note with it: Abdomen. The gist of the method:
(§2)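 Swiss mice (18–23 g) received compounds orally as a suspension in 5% arabic gum in saline; controls received an equal volume of vehicle. After 1 h, 0.6% acetic acid (0.1 ml/10 g) was given ip. Constrictions were counted for 20 min, starting 10 min after injection. Results are % inhibition versus vehicle; N = 7–10 per group; mean ± SEM; one-way ANOVA with Dunnett test.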

In assay [3] the test system is Rattus norvegicus. Put plainly: Antihyperalgesic activity in Wistar rat assessed as inhibition of capsaicin-induced thermal hyperalgesia at 100 umol/kg, po. Format: functional, organism-based. The gist of the method:
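Fasted Wistar rats of both sexes (150–200 g) had basal and acclimatization withdrawal latencies recorded on a 52 °C hot plate. Compound was given orally 1 h before an intraplantar injection of 5% capsaicin in DMSO into the right hind paw. Right hind paw withdrawal latency was timed by chronometer at 2, 5, 10, 30 and 60 min post-challenge.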

For assay [4], the target named is T1, Prostaglandin G/H synthase 2 (Homo sapiens, UniProt P35354).
T1 sequence (P35354 whole entry): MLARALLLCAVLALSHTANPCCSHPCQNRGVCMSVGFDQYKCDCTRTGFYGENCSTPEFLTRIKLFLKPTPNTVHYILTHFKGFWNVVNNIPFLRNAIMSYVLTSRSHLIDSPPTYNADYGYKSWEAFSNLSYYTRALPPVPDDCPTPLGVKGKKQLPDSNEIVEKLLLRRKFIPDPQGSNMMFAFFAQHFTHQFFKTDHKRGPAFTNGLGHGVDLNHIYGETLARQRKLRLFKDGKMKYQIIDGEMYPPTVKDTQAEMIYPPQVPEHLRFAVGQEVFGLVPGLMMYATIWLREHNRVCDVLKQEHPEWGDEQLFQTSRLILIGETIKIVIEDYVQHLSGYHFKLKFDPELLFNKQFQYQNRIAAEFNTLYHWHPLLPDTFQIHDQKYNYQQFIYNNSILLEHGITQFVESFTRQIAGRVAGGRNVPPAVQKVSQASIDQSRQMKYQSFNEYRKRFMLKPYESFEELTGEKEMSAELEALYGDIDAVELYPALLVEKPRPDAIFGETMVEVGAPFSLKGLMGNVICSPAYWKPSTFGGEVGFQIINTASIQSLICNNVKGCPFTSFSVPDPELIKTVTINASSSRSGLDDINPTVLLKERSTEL
Put plainly: Inhibition of PGHS2 in human whole blood assessed as inhibition of TXB2 production by radioimmunoassay. The assay is classed as tissue-based.

In assay [5] the test system is Mus musculus. Put plainly: Analgesic activity in po dosed Swiss mouse assessed as inhibition of acetic acid-induced abdominal constriction administered 1 hr before acetic acid challenge. To be noted: Abdomen. Format: functional. The essentials:
as §2

Assay [6] has as its system Rattus norvegicus. Briefly: Antiinflammatory activity in po dosed Wistar rat assessed as inhibition of carrageenan-induced paw edema measured 3 hrs post carrageenan challenge. Format: functional. The gist of the method: as §1
On the technique in general: In the carrageenan paw model, swelling and tenderness develop within hours.

pIC50: −log10 of the molar value. Active and inactive are the calls of the source. No cut-off for these calls is given here.

For the compound `CS(=O)(=O)c1ccc(Nc2c(-c3ccncc3)nc3ccccn23)cc1`, the inhibition in vivo at 100 µmol/kg in the assay on Rattus norvegicus [1] was 1.8%; with Mus musculus [2] it was 33.6%. In addition, the result in the assay with Rattus norvegicus [3] was Active.
Consider `COc1ccc(Nc2c(-c3ccc(S(C)(=O)=O)cc3)nc3ccccn23)cc1`, for which the inhibition in vivo at 100 µmol/kg turned out to be 41.7% with Rattus norvegicus [1] and 53% in the assay with Mus musculus [2]. In assay [4], the pIC50 was 5.55. Besides, the figures for the ED50 with Mus musculus [5] and in the assay on Rattus norvegicus [6] were 22.7 µmol/kg and 8.7 µmol/kg, respectively. The result in the assay with Rattus norvegicus [3] was inactive.
For `CS(=O)(=O)c1ccc(Nc2c(-c3ccccn3)nc3ccccn23)cc1`, the figures for the inhibition in vivo at 100 µmol/kg in the assay on Rattus norvegicus [1] and with Mus musculus [2] were 18.5% and 33.7%, respectively. In addition, in the assay with Rattus norvegicus [3], the result was Active.
Take `c1ccc(Nc2c(-c3ccncc3)nc3ccccn23)cc1`: the inhibition in vivo at 100 µmol/kg came out at 49.9% in the assay on Rattus norvegicus [1] and 13% with Mus musculus [2]. The ED50 with Rattus norvegicus [6] is 11.5 µmol/kg. In the assay with Rattus norvegicus [3], the result was Active.
For `CS(=O)(=O)c1ccc(-c2nc3ccccn3c2Nc2ccccn2)cc1`, the inhibition in vivo at 100 µmol/kg with Rattus norvegicus [1] was 17.2%; in the assay on Mus musculus [2], 22.2%. Also, in the assay with Rattus norvegicus [3], the result was Active.
Turning to `c1ccc(Nc2c(-c3ccccc3)nc3ccccn23)cc1`, the inhibition in vivo at 100 µmol/kg in the assay on Rattus norvegicus [1] was 63.9%; in the assay with Mus musculus [2], 10.8%. The ED50 with Rattus norvegicus [6] was determined as 14.5 µmol/kg. In the assay with Rattus norvegicus [3], the outcome was Active.
As for `Cc1ccc(-c2cc(C(F)(F)F)nn2-c2ccc(S(N)(=O)=O)cc2)cc1` [CELECOXIB], the inhibition in vivo at 100 µmol/kg in the assay with Rattus norvegicus [1] came to 30%; in the assay on Mus musculus [2], 46.1%. Also, the ED50 was 247 µmol/kg in the assay with Mus musculus [5] and 87.7 µmol/kg in the assay with Rattus norvegicus [6].
As to `CS(=O)(=O)c1ccc(-c2nc3ccccn3c2Nc2ccccc2)cc1`, the inhibition in vivo at 100 µmol/kg in the assay with Rattus norvegicus [1] was determined as 28.2%; with Mus musculus [2], 7.4%. Further, the result in the assay on Rattus norvegicus [3] was inactive.
`c1ccc(Nc2c(-c3ccccn3)nc3ccccn23)cc1`: the inhibition in vivo at 100 µmol/kg with Rattus norvegicus [1] was 33.4%; with Mus musculus [2], -3%. In addition, in assay [4], the negative logarithm of the IC50 (pIC50) is 4.73. In the assay with Rattus norvegicus [3], the outcome was Active.

As usually defined, the inhibition in vivo is the relative decrease from the control value, in per cent. As a reminder, the pIC50 is the negative decadic logarithm of the IC50, by convention in mol/L. Usually ED50 stands for the midpoint of the dose-response relation.
